# Published values of several laboratories.
# Compare with care: the assays were run in different laboratories.
# Target: Phosphatidylinositol 4-kinase beta (PI4KB, Homo sapiens, UniProt Q9UBF8)
Structure (SMILES),read-out,technique,concentration,remaining binding [%]
N[C@H]1CCN(c2nccc(-c3cnn4ncccc34)n2)C1,binding,,1 µM,100
O=C(NCCCN1CCOCC1)c1ccc(Nc2ncc(Cl)c(-c3ccc(Cl)s3)n2)cc1,binding,competition with immobilised ligand,1 µM,100
O=C(Nc1c[nH]nc1C(=O)NC1CCNCC1)c1cc(F)cc(F)c1,binding,competition with immobilised ligand,1 µM,100
C[C@H]1CCN(c2nccc(-c3cnn4ncccc34)n2)C1,binding,,1 µM,19
O=C(c1ccc(Nc2nccc(-c3cc4ccccc4s3)n2)cc1)N1CCC(N2CCCC2)CC1,binding,competition with immobilised ligand,1 µM,58
c1cncc(-c2cccc(Nc3nccc(NC4CCCCC4)n3)c2)c1,binding,competition with immobilised ligand,10 µM,1.1
COc1cnc(Nc2cccc(S(N)(=O)=O)c2)nc1N1CCN(c2ccccc2)C(=O)C1,binding,competition with immobilised ligand,1 µM,13
Nc1c(C(=O)NCc2ccc(C(=O)NCCCC3CCCCC3)cc2)cnn1-c1ccccc1,cell-free assay,competition with immobilised ligand,0.1 µM,100
COc1ncc2cc3ccccc3nc2c1C#N,cell-free assay,competition with immobilised ligand,5 µM,25
CN(C)c1ncc(F)c(-c2cnn3ncccc23)n1,binding,,1 µM,100
FC(F)(F)Oc1cccc(-c2cnc3ccc(-c4ccncc4)nn23)c1,binding,competition with immobilised ligand,5 µM,0.05
O=C(c1ccc(Nc2ncc(Cl)c(-c3ccc(Cl)s3)n2)cc1)N1CCC(N2CCCC2)CC1,binding,competition with immobilised ligand,1 µM,100
Cc1c(C(=O)O)cc(-c2ccc(C3CCNCC3)cc2)c2ccc(-c3ccc(C(F)(F)F)cc3)cc12,cell-free assay,competition with immobilised ligand,1 µM,100
CN(C)c1nccc(-c2cnn3ncccc23)n1,binding,,1 µM,58
CSc1cccnc1N1CCN(Cc2nc3ccccc3[nH]2)CC1,cell-free assay,competition with immobilised ligand,1 µM,73
COc1ccnn2ncc(-c3ccnc(N(C)C)n3)c12,binding,,1 µM,65
CN(C)C(=O)Cn1cc(-c2nc([C@@](C)(c3ccc(-c4cnc(N)nc4)cc3)C3CC3)no2)cn1,cell-free assay,competition with immobilised ligand,1 µM,92
Cc1cnn2ncc(-c3ccnc(N(C)C)n3)c2c1,binding,,1 µM,56
FC(F)(F)c1ccc2c(c1)nc(-c1cccnc1)n2C1CC1,cell-free assay,competition with immobilised ligand,1 µM,94
C=CC(=O)N1CCC(C(=O)NCC(=O)N2CCN(c3nc(-c4cnc(N)nc4C(F)F)nc(N4CCOCC4)n3)CC2)CC1,binding,competition with immobilised ligand,1 µM,100
c1ccc(N2CCN(Cc3nc4ccccc4[nH]3)CC2)nc1,cell-free assay,competition with immobilised ligand,1 µM,100
CCN1CCN(Cc2ccc(C(=O)Nc3ccc(C)c(Oc4ccc5c(c4)CC(=O)N5)c3)cc2C(F)(F)F)CC1,binding,competition with immobilised ligand,1 µM,100
